Measured values from ChEMBL document CHEMBL1158537, “Antibacterial activities of aminoglycoside antibiotics-derived cationic amphiphiles. Polyol-modified neomycin B-, kanamycin A-, amikacin-, and neamine-based amphiphiles with potent broad spectrum antibacterial activity” (2010).

How the values were obtained:
[1] = system: Staphylococcus aureus; assay: Antibacterial activity against Staphylococcus aureus ATCC 29213 after 24 hrs by macrobroth dilution method; type: functional; details: ATCC 29213, 24 h
How it was run: (§1)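 Reference strains from the American Type Culture Collection were tested by broth macrodilution following CLSI methodology. The read-out was the minimum inhibitory concentration, reported in μg/mL. The same method was used for the Gram-positive and Gram-negative organisms.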

[2] = system: Pseudomonas aeruginosa; assay: Antibacterial activity against Pseudomonas aeruginosa CAN-ICU 62308 after 24 hrs by macrobroth dilution method; type: functional; details: CAN-ICU 62308, 24 h
How it was run: (§2)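 Broth macrodilution was run following CLSI methodology against ATCC reference strains and clinical isolates from the Canadian Intensive Care Unit (CAN-ICU) study, with Gram-positive and Gram-negative organisms tested. The value is the minimum inhibitory concentration, reported in μg/mL.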

[3] = system: Staphylococcus aureus; assay: Antibacterial activity against methicillin-resistant Staphylococcus aureus ATCC 33592 after 24 hrs by macrobroth dilution method; type: functional; details: ATCC 33592, 24 h; how it was run: as §1
[4] = system: Pseudomonas aeruginosa; assay: Antibacterial activity against Pseudomonas aeruginosa ATCC 27853 after 24 hrs by macrobroth dilution method; type: functional; details: ATCC 27853, 24 h; how it was run: as §2
[5] = system: Streptococcus pneumoniae; assay: Antibacterial activity against Streptococcus pneumoniae ATCC 49619 after 24 hrs by macrobroth dilution method; type: functional; details: ATCC 49619, 24 h; how it was run: as §2
[6] = system: Escherichia coli; assay: Antibacterial activity against gentamicin-resistant Escherichia coli ATCC 6174 after 24 hrs by macrobroth dilution method; type: functional; details: ATCC 6174, 24 h; how it was run: as §1
[7] = system: Escherichia coli; assay: Antibacterial activity against Escherichia coli ATCC 25922 after 24 hrs by macrobroth dilution method; type: functional; details: ATCC 25922, 24 h; how it was run: as §1
[8] = system: Escherichia coli; assay: Antibacterial activity against Escherichia coli CAN-ICU 63074 after 24 hrs by macrobroth dilution method; type: functional; details: CAN-ICU 63074, 24 h; how it was run: as §2
[9] = system: Staphylococcus epidermidis; assay: Antibacterial activity against methicillin-resistant Staphylococcus epidermidis ATCC 14990 after 24 hrs by macrobroth dilution method; type: functional; details: ATCC 14990, 24 h
[10] = system: Staphylococcus epidermidis; assay: Antibacterial activity against Staphylococcus epidermidis […] after 24 hrs by macrobroth dilution method; type: functional; how it was run: as §2
[11] = system: Klebsiella pneumoniae; assay: Antibacterial activity against Klebsiella pneumoniae ATCC 13883 after 24 hrs by macrobroth dilution method; details: ATCC 13883, 24 h
[12] = system: Stenotrophomonas maltophilia; assay: Antibacterial activity against Stenotrophomonas maltophilia CAN-ICU 62585 after 24 hrs by macrobroth dilution method; type: functional; details: CAN-ICU 62585, 24 h; how it was run: as §2
[13] = system: Acinetobacter baumannii; assay: Antibacterial activity against Acinetobacter baumannii CAN-ICU 63169 after 24 hrs by macrobroth dilution method; type: functional; details: CAN-ICU 63169, 24 h; how it was run: as §2

Compound | MIC [1] [µg/mL] | MIC [2] [µg/mL] | MIC [3] [µg/mL] | MIC [4] [µg/mL] | MIC [5] [µg/mL] | MIC [6] [µg/mL] | MIC [7] [µg/mL] | MIC [8] [µg/mL] | MIC [9] [µg/mL] | MIC [10] [µg/mL] | MIC [11] [µg/mL] | MIC [12] [µg/mL] | MIC [13] [µg/mL]
NC[C@H]1O[C@H](O[C@H]2[C@H](OC(=O)Nc3ccccc3)[C@@H](OC(=O)Nc3ccccc3)[C@H](N)C[C@@H]2N)[C@H](N)[C@@H](OC(=O)Nc2ccccc2)[C@@H]1OC(=O)Nc1ccccc1.O=C(O)C(F)(F)F | 16 | 128 | 16 | 128 | > 256 | 32 | 32 | 32 | 8 | 8 | 64 | 64 | 256
NCC[C@H](OC(=O)Nc1ccccc1)C(=O)N[C@@H]1C[C@H](N)[C@@H](C[C@H]2O[C@H](CN)[C@@H](OC(=O)Nc3ccccc3)[C@H](OC(=O)Nc3ccccc3)[C@H]2OC(=O)Nc2ccccc2)[C@H](OC(=O)Nc2ccccc2)[C@H]1O[C@H]1O[C@H](COC(=O)Nc2ccccc2)[C@@H](OC(=O)Nc2ccccc2)[C@H](N)[C@H]1OC(=O)Cc1ccccc1.O=C(O)C(F)(F)F | 8 | 256 | 16 | > 256 | 32 | 256 | 256 | 256 | 2 | 2 | 256 | 128 | 256
NC[C@H]1OC(O[C@H]2[C@H](OCc3ccc(Cl)cc3)[C@@H](O[C@H]3O[C@H](COCc4ccc(Cl)cc4)[C@@H](OCc4ccc(Cl)cc4)[C@H](N)[C@H]3OCc3ccc(Cl)cc3)[C@H](N)C[C@@H]2N)[C@H](OCc2ccc(Cl)cc2)[C@@H](OCc2ccc(Cl)cc2)[C@@H]1OCc1ccc(Cl)cc1.O=C(O)C(F)(F)F (some centres undefined) | 32 | > 128 | 32 | > 128 | 64 | 128 | 128 | 64 | 16 | 32 | > 128 | > 128 | > 128
